M5 ag: CHRM5 agonism in calcium assay. P08912. CHO-K1 hM5 cells, Fluo-8 calcium fluorescence; 0% DMSO wells, 100% maximal acetylcholine response. activation, % at 3 µM. 360,000 compounds, 0.19% hits. AID 624037;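 active means activation above the run's mean over test compounds plus 3 SD, cut at about 23% in these data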;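 further: signal is peak over basal fluorescence ratio across the kinetic read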
Target sequence (P08912 whole entry, looked up): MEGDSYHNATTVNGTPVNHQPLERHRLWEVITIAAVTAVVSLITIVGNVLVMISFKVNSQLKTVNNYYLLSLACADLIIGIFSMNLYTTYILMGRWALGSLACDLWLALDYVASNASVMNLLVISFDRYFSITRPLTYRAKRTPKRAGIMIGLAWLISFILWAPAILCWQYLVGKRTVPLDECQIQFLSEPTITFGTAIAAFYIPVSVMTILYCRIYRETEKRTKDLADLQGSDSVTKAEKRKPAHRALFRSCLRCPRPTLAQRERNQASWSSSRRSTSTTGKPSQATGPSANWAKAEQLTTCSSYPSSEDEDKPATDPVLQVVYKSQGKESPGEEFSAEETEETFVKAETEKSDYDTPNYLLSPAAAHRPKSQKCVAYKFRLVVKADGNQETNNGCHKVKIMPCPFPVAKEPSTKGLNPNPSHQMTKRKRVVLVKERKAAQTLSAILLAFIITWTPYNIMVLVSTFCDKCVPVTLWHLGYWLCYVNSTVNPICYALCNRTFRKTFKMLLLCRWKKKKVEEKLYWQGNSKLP
CHRM5 antagonist: CHRM5 antagonism in calcium assay. CHO-hM5 cells, Fluo-8 calcium fluorescence, ACh EC80. 360,000 compounds, 0.59% hits. inhibition, % at 3 µM;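 active means inhibition above a per-plate cutoff, the mean of that plate's test compounds plus 3 SD, cut at about 27% in these data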
M4 ag: CHRM4 agonism in calcium assay. P08173. CHO-K1 hM4/Gqi5, Fluo-8 calcium fluorescence; vehicle 0%, full acetylcholine response 100%. activation, % at 3 µM. 360,000 compounds, 0.14% hits;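 active means activation above the run mean over all test wells plus 3 SD, cut at about 32% in these data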;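 further: peak over basal fluorescence ratio per well then scaled between controls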
CHRM4 PAM: positive allosteric modulators of human muscarinic M4 receptor. P08173. CHO-K1 hM4/Gqi5, Fluo-8 calcium fluorescence, ACh EC20; 0% = ACh EC20, 100% = maximal ACh. activation, % at 3 µM. 360,000 compounds, 0.4% hits. AID 624126;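 active means activation above its plate's cutoff, the mean activation of sample wells plus 3 SD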
CHRM5 PAM: CHRM5 positive allosteric modulation. activation, % at 3 µM. CHO-K1 hM5, Fluo-8 calcium, ACh EC20 PAM; 0% = ACh EC20, 100% = ACh EC100. AID 624038. 360,000 compounds, 0.3% hits;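 active means activation above the run cutoff, the mean activation of all test compounds plus 3 SD, cut at about 18% in these data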
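Assay system: CHO-K1 hM5 cells / Incubation: Fluo-8 loading 80 min at 37 °C plus 30 min room temperature / Technique: Fluo-8 calcium dye fluorescence, kinetic read / Repeats: single replicate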
M4 antag: antagonists of human muscarinic M4 receptor (CHRM4). P08173. CHO-hM4 cells, ACh EC80, Fluo-8 calcium fluorescence. inhibition, % at 3 µM. 360,000 compounds, 0.73% hits. AID 624125;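 active means inhibition above its plate's cutoff, the mean inhibition of sample wells plus 3 SD, cut at about 27% in these data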
Each line names hits and unclear results; the compound was inactive in the other large screens. Shown are actives, neighbours in structure and some others; about 1.8% of the full set was active somewhere.

COc1cc2sc(C)nc2c2sccc12	CHRM4 PAM 18
CCOc1ccc(CCNC(=O)COC(=O)c2ccc(C)s2)cc1OCC	none
Cc1cccc(Nc2ncccc2C(=O)NCc2cccs2)c1C	M4 antag 38
O=C(Oc1ccc(Br)cc1C(=S)N1CCCC1)c1ccccc1Cl	CHRM5 PAM 20.3
NCCCCNCCCN	M5 ag 75
CCOC(=O)C1C(=O)C=C(c2ccc(C)cc2)CC1c1ccccc1 (stereo not given)	none
CCc1cc(C(=O)N(C)CC(=O)Nc2c(Cl)cccc2Cl)sc1C	none
Cc1ccc(C(=O)NCCNc2ncc(C(F)(F)F)cc2Cl)cc1[N+](=O)[O-]	CHRM5 antagonist 27
CN(C)CCCN(C(=O)COc1ccc(Cl)cc1)c1nc2ccc(F)cc2s1	none
CC(C)(CC(=O)N1CCN(c2ccc(Cl)cc2)CC1)CC1=NS(=O)(=O)c2ccccc2N1	CHRM5 antagonist 28, M4 antag 26
CCCCC(=O)OCC(=O)C1(O)Cc2c(O)c3c(c(O)c2C(OC2CC(NC(=O)C(F)(F)F)C(O)C(C)O2)C1)C(=O)c1c(OC)cccc1C3=O (stereo not given)	M5 ag 33, CHRM5 antagonist 40
Cc1ccccc1C(=O)NC1CCN(Cc2nnnn2C2CCCC2)CC1	CHRM5 PAM 32
C[C@H]1CN([C@@H](C)CO)C(=O)CCCn2cc(nn2)CO[C@@H]1CN(C)C(=O)Nc1ccccc1C(F)(F)F	none
CCOc1ccc(CN2CCC(Cc3ccccc3)CC2)cc1	M4 antag 26
CN(C)c1ccc(/C=C2\Oc3ccc(C#Cc4cccc(N)c4)cc3C2=O)cc1	M5 ag 67.0, CHRM5 antagonist 33.3, M4 ag 96.4
COc1ccc(S(=O)(=O)Cc2ccc(C(=O)NCCCN(C)c3ccccc3)o2)cc1	M4 antag 28
Cn1c2ccccc2c(=O)c2ccc(C#CC3(O)CCCCC3)cc21	M4 ag 37
CCN1CCN(C2=C(NS(=O)(=O)c3ccc(NC(C)=O)cc3)C(=O)c3ccccc3C2=O)CC1	none
Cc1cc(C)nc(NN2C(=O)/C(=C/c3ccccc3)SC2=S)n1	none
CCC(=O)c1ccc(OCC(=O)Nc2ccccc2N2CCCCC2)cc1	none
O=c1c2ccccc2nc(/C=C/c2ccccc2)n1CCCO	none
Cc1ccc(S(=O)(=O)c2nc(-c3cccs3)oc2N2CCC(C(N)=O)CC2)cc1	none
Cn1cnc([N+](=O)[O-])c1Sc1nc(N)nc2c1ncn2C1OC(CO)C(O)C1O (stereo not given)	none
CCCCCOc1ccc(Br)cc1/C(C)=N/NC1=NCCN1	none
O=C(CCCC1=NS(=O)(=O)c2ccccc2N1)N1CCN(c2ccccc2)CC1	none
CCOC(=O)CCCCCCCCC(=O)Nc1ccc(-n2[nH]c(=O)cc2C)cc1	M5 ag 23.6
CCOC(=O)C1=CCN(S(=O)(=O)c2cccc(Cl)c2)C1c1ccc(F)cc1 (stereo not given)	none
COC(=O)c1ccc(CNC(=O)C23CC4CC(CC(C4)C2)C3)cc1	none
Cn1nnnc1SCC(=O)N1c2ccccc2Sc2ccc(Cl)cc21	none
CC1=NOC(=O)/C1=C\c1ccc(-c2ccc(Cl)c(C(=O)O)c2)o1	none
COc1ccc(O)c(C(=O)c2coc(=N)c(C(=O)Nc3ccc(SC(F)F)cc3)c2)c1	CHRM5 antagonist 28.0
c1ccc2c(c1)nc1n2CCN1CCN1CCCC1	none
COc1ccccc1CN1C[C@@H]2C[C@@H](c3ccccc3OC)N3CCC[C@@]23C1=O	M4 antag 30
C/C(CC1CC2=C(CC1(C)C)C(C)(C)CCC2)=N\NC(N)=S (stereo not given)	CHRM4 PAM 43
COc1ccc(CCNC(=O)[C@H](C)NC(=O)N2CCn3c2nc2ccccc23)cc1OC	none
CCc1nc2ccc(C(=O)N3CCCCC3)cn2c1N(C)CCCc1ccccc1	M4 antag 32.9
O=C(NC1CCCN(Cc2ccc(Cl)cc2)C1)c1c(F)ccc(F)c1F (stereo not given)	none
O=C1N=c2ccccc2=C1c1sc(NS(=O)(=O)c2ccccc2)nc1O	CHRM4 PAM 28.0
CCC1(c2ccc(F)cc2)NC(=O)N(CC(=O)Nc2ccccc2Cl)C1=O (stereo not given)	M5 ag 33
O=C(O)COc1cccc2ccccc12	none
CCNC(=O)C1(C)CCN(C(=O)c2cccs2)C1 (stereo not given)	none
O=C(CN1CCN(C(=O)CNC(=O)c2ccc3c(c2)OCO3)CC1)Nc1cccc(F)c1	CHRM5 PAM 19
Cc1c(O)cc2c(c1O)C(=O)CC(c1ccccc1)O2 (stereo not given)	M5 ag 47, CHRM5 antagonist 84, M4 ag 60, M4 antag 94
CCCC(=O)OCCNc1cc(Sc2nc3ccccc3[nH]2)c2nonc2c1[N+](=O)[O-]	CHRM5 antagonist 34.0, M4 antag 54.8
CCCCCCn1c2c(c(=N)c3c1CCC3)CCC2	none
CC1CN(CCC(=O)Nc2ccccc2F)CC(C)O1 (stereo not given)	none
N#CC1(NC(=O)COC(=O)C2=COCCO2)CCCCC1	M4 ag 113
Cc1cc2oc(C(=O)NCc3ccccc3)cc(=O)c2cc1C	CHRM5 antagonist 96.8, M4 antag 98.0
CCc1nnc(NC(=O)c2ccc(S(=O)(=O)N(CC)Cc3ccccc3)cc2)o1	none
COc1ccc(OC)c(-c2cc(C(=O)N/N=C/c3ccc(F)cc3)c3ccccc3n2)c1	none
CS(=O)(=O)Cc1ccc(C(=O)N(CCc2ccccc2)Cc2ccccc2)cc1	none
CC(C)(C)OC(=O)NCc1ccc(CNC(=O)c2nc[nH]c2C(=O)NCc2ccc(CNC(=O)OC(C)(C)C)cc2)cc1	none
Clc1ccc(OCc2cn3ccccc3n2)c2ncccc12	CHRM5 antagonist 35
Cc1cccc(NCC(=O)N/N=C\c2c[nH]c3ccccc23)c1	M4 antag 28
COC(=O)CNC(=S)NC(=O)c1ccc(C(C)(C)C)cc1	M4 antag 27
Cc1ccc(OCC(=O)NNC(=O)C2CSC3(C)CCC(=O)N23)cc1C (stereo not given)	none
Cc1ccc(C(=O)N2CCN(c3ccc([N+](=O)[O-])c(NCc4ccco4)c3)CC2)cc1	CHRM4 PAM 31
C=CC[C@@H](CC(=O)OC(C)(C)C)C(=O)OC[C@H]1CCCN1C(=O)[C@@H](CC=C)CC(=O)N(CCO)Cc1ccccc1	none
COc1cc(/C=C2\COC/C(=C\c3ccc(O)c(OC)c3)C2=O)ccc1O	none
O=C(CC1CC1)Nc1ccc2c(c1)[C@@H]1C[C@H](CC(=O)NC3CCCC3)O[C@@H](CO)[C@@H]1O2	none
CCC(C)c1ccc(O)c(NC(=S)NC(=O)c2cccs2)c1 (stereo not given)	none
C/C(CS(=O)(=O)c1ccc(Cl)c(Cl)c1)=N/NC(N)=S	none

Screening results as filed in PubChem.
